Data set [1] relates to HeLa. Nature of the data set: Cell cycle arrest in human HeLa cells assessed as reduction in S phase after 24 hrs by propidium iodide staining-based flow cytometry. It is filed as functional. In a few lines:
(§1)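 HeLa cells in exponential growth (2.5 × 10^5) treated 24 h at various concentrations; ethanol-fixed (70%, ice-cold), lysed with RNase A/0.1% Triton X-100, PI-stained; DNA content by flow cytometry, phase percentages from DNA histograms.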
(In general: Flow cytometry measures light scatter and fluorescence of single cells or particles in a stream.)

The next data set addresses Tubulin (Homo sapiens) (UniProt P68371+Q9H4B7+P0DPH7+P68366+Q13509+Q71U36+P04350+Q3ZCM7+P07437+P68363+Q9BQE3+Q6PEY2+Q13885+Q9BVA1+Q9BUF5). Kind of data set: Inhibition of tubulin polymerization in human HeLa cells assessed as microtubule disruption at 2.5 to 5 uM after 24 hrs by immunofluorescence microscopy relative to untreated control. It is filed as cell-based. In short, it runs like this:
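HeLa cells exposed 24 h to 2.5 or 5.0 μM versus untreated; fixed in cold 4% formaldehyde 15 min, stained with anti-β-tubulin monoclonal (1:1000) and Alexa secondary (1:2000), DAPI counterstain; imaged by confocal microscopy at 20×.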

A further data set has as its target Tubulin (Bos taurus) (UniProt Q6B856+Q862L2+Q862F3). Nature of the data set: Inhibition of bovine brain tubulin polymerization at 20 uM by turbidimetry. In a few lines: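 Purified bovine brain tubulin (10 μM) preincubated with compound in glutamate buffer at 30 °C, cooled to 0 °C, GTP added, then warmed to 30 °C in cuvettes; assembly followed turbidimetrically; concentrations up to 20 μM.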

Data set [2] relates to HeLa. Nature of the data set: Cell cycle arrest in human HeLa cells assessed as accumulation at G2/M phase after 24 hrs by propidium iodide staining-based flow cytometry. It is filed as functional. In a few lines: as §1
Data set [3] has as its system HeLa. Nature of the data set: Cytotoxicity against human HeLa cells assessed as growth inhibition after 72 hrs by MTT assay. It counts as functional, cell-based. In general terms: Formazan colour is commonly taken as a measure of viable cells.
The subject of data set [4] is PBMC. Nature of the data set: Cytotoxicity against human PHA-stimulated PBMC assessed as growth inhibition after 72 hrs by MTT assay. It is filed as functional, cell-based.
The subject of data set [5] is HeLa. Nature of the data set: Induction of apoptosis in human HeLa cells assessed as caspase activation at 2.5 uM after 48 hrs in presence of pan-caspase inhibitor z-VAD.fmk. It is filed as functional, cell-based. In short, it runs like this: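 HeLa cells given 2.5 μM compound for 48 h with or without 100 μM z-VAD.fmk pan-caspase inhibitor; viability measured; means ± SEM of three independent experiments, Student's t-test.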

Data set [6] concerns HeLa. Nature of the data set: Induction of apoptosis in human HeLa cells assessed as caspase-8 activation at 1 to 2.5 uM after 24 to 48 hrs by Western blotting analysis. It counts as functional, cell-based. In short, it runs like this:
(§2)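 HeLa cells treated at indicated concentrations and times; washed in cold PBS, lysed 30 min at 0 °C, cleared at 15 000 × g; 20 μg protein resolved on 7.5–15% gradient SDS-PAGE, blotted to PVDF, primary antibodies 2 h room temperature, peroxidase secondary 60 min, ECL detection; β-actin reprobe for loading.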
On the technique in general: A western blot detects proteins with antibodies after separation by electrophoresis.

Data set [7] has as its system HeLa. Kind of data set: Induction of apoptosis in human HeLa cells assessed as caspase-9 activation at 1 to 2.5 uM after 24 to 48 hrs by Western blotting analysis. It is filed as functional, cell-based. In a few lines:
as §2

Data set [8] deals with HeLa. Kind of data set: Induction of apoptosis in human HeLa cells assessed as GSH depletion after 24 hrs by CMFDA staining-based flow cytometry. It is filed as functional, cell-based. In a few lines: (§3)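 HeLa cells treated 24 h with compound, alone or with 100 μM NAC; harvested and loaded with 5 μM CMFDA, 30 min at 37 °C; intracellular GSH read as CMFDA fluorescence by flow cytometry; means ± SEM.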

A short description of data set [9]: Cytotoxicity against human SEM cells assessed as growth inhibition after 72 hrs by MTT assay. It counts as functional, cell-based.
Data set [10] is described as follows: Cytotoxicity against human LoVo/DX cells assessed as growth inhibition after 72 hrs by MTT assay. It counts as functional, cell-based.
In data set [11] the test system is HeLa. Kind of data set: Induction of apoptosis in human HeLa cells assessed as PARP cleavage after 24 to 48 hrs by Western blotting analysis. It is filed as functional, cell-based. In short, it runs like this:
as §2

The test system of data set [12] is HeLa. Kind of data set: Induction of apoptosis in human HeLa cells assessed as reduction in Bcl-2 protein expression at 1 to 2.5 uM after 48 hrs by Western blotting analysis. It counts as functional, cell-based. In short, it runs like this: as §2
In data set [13] the test system is CCRF-CEM. Kind of data set: Resistance ratio of IC50 for human CEM/VBL100 cells to IC50 for human CEM cells. It counts as functional. In short, it runs like this: (§4)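 Ratio of IC50 in resistant line to IC50 in parental line (CEMVbl-100/CEM; LoVoDoxo/LoVo), each IC50 from 72 h MTT dose–response curves, ≥3 independent experiments.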
Another data set deals with Jurkat. Kind of data set: Cytotoxicity against human Jurkat cells assessed as growth inhibition after 72 hrs by MTT assay. It is filed as functional, cell-based.
The test system of data set [14] is HeLa. Nature of the data set: Induction of apoptosis in human HeLa cells at 0.62 to 5 uM after 24 to 48 hrs by Annexin V/FITC staining-based flow cytometry. It counts as functional, cell-based. In short, it runs like this:
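HeLa cells treated 24 or 48 h at indicated concentrations, then stained with annexin-V-FITC plus PI; flow cytometry with 488 nm excitation, 525 and 585 nm emission; live, early/late apoptotic and necrotic populations distinguished; means of three independent experiments.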

For data set [15], the system named is HeLa. Nature of the data set: Induction of DNA damage in human HeLa cells assessed as increase in gammaH2A.X protein expression at 1 to 2.5 uM after 48 hrs by Western blotting analysis. It is filed as functional, cell-based.
Data set [16] has as its system HeLa. Nature of the data set: Induction of apoptosis in human HeLa cells assessed as increase in Bax protein expression at 1 to 2.5 uM after 24 to 48 hrs by Western blotting analysis. It is filed as functional, cell-based.
The test system of data set [17] is HeLa. Nature of the data set: Induction of apoptosis in human HeLa cells assessed as reduction in Bcl-2 protein expression at 1 to 2.5 uM by Western blotting analysis. It counts as functional, cell-based. Particulars: TDE = time-dependent effect. In a few lines:
as §2

The subject of data set [18] is HeLa. Nature of the data set: Induction of apoptosis in human HeLa cells assessed as increase in Bak protein expression at 1 to 2.5 uM after 24 to 48 hrs by Western blotting analysis. It is filed as functional, cell-based.
Data set [19] can be described thus: Selectivity ratio of IC50 for human resting PBMC to IC50 for human Jurkat cells. It is filed as ADME, cell-based. Particulars: resting PBMC versus Jurkat cells, read-out: Ratio IC50.
The subject of data set [20] is HeLa. Kind of data set: Induction of apoptosis in human HeLa cells assessed as caspase-3 activation at 1 to 2.5 uM by Western blotting analysis. It counts as functional, cell-based. To be noted: TDE = time-dependent effect. In a few lines: as §2
Data set [21] has as its system HeLa. Kind of data set: Induction of apoptosis in human HeLa cells assessed as GSH depletion at 1 to 2.5 uM after 24 hrs by CMFDA staining-based flow cytometry in presence of N-acetylcysteine. It is filed as functional, cell-based. In short, it runs like this: as §3
The subject of data set [22] is HeLa. Nature of the data set: Induction of apoptosis in human HeLa cells assessed as PARP cleavage at 1 to 2.5 uM by Western blotting analysis. It counts as functional, cell-based. To be noted: TDE = time-dependent effect. In short, it runs like this:
as §2

Data set [23] can be described thus: Selectivity ratio of IC50 for human resting PBMC to IC50 for human CEM cells. It is filed as ADME, cell-based, CCRF-CEM. Particulars: resting PBMC versus CEM cells, read-out: Ratio IC50.
Data set [24] concerns HeLa. Nature of the data set: Induction of apoptosis in human HeLa cells assessed as increase in Bid protein expression at 1 uM after 24 hrs by Western blotting analysis. It is filed as functional, cell-based.
The test system of data set [25] is LoVo. Kind of data set: Resistance ratio of IC50 for human LoVo/DX cells to IC50 for human LoVo cells. It counts as functional. In short, it runs like this: as §4
Data set [26] is described as follows: Cytotoxicity against human CEM/VBL100 cells assessed as growth inhibition after 72 hrs by MTT assay. Particulars: CEM/VBL100, 72 h. It is filed as functional, cell-based.
A further data set deals with HT-29. Kind of data set: Cytotoxicity against human HT-29 cells assessed as growth inhibition after 72 hrs by MTT assay. It is filed as functional, cell-based. To be noted: HT-29, 72 h.
Data set [27] deals with HeLa. Nature of the data set: Induction of apoptosis in human HeLa cells assessed as reduction in Mcl-1 protein expression at 2.5 uM after 48 hrs by Western blotting analysis. It counts as functional, cell-based. In a few lines:
as §2

Data set [28] deals with HeLa. Kind of data set: Induction of apoptosis in human HeLa cells assessed as caspase-3 activation after 24 to 48 hrs by Western blotting analysis. It is filed as functional, cell-based. In short, it runs like this: as §2
The next data set deals with MCF7. Nature of the data set: Cytotoxicity against human MCF7 cells assessed as growth inhibition after 72 hrs by MTT assay. It is filed as functional, cell-based. To be noted: MCF7, 72 h.
In data set [29] the test system is PBMC. Kind of data set: Cytotoxicity against human resting PBMC assessed as growth inhibition after 72 hrs by MTT assay. It is filed as cell-based. In a few lines: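 Healthy-donor PBMC from Lymphoprep gradient, rested overnight in RPMI-1640/10% FBS; non-adherent cells at 5 × 10^5 cells/mL without PHA, treated 72 h with varying concentrations; viability by MTT; IC50 mean ± SEM, three separate experiments.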

For data set [30], the system named is CCRF-CEM. Nature of the data set: Cytotoxicity against human CEM cells assessed as growth inhibition after 72 hrs by MTT assay. It counts as functional, cell-based.
For data set [31], the system named is LoVo. Nature of the data set: Cytotoxicity against human LoVo cells assessed as growth inhibition after 72 hrs by MTT assay. It counts as functional, cell-based.
The test system of another data set is L1210. Nature of the data set: Cytotoxicity against mouse L1210 cells. It is filed as functional, cell-based.

Active and inactive are the calls of the source. No cut-off for these calls is given here. Where only a bound is given, the exact number is not on record here.

As usually defined, the IC50 is the concentration at which inhibition is half-maximal.

Regarding `C=C(Br)C(=O)Nc1cccc(/C=C/C(=O)Nc2ccc(N3CCOCC3)cc2)c1`, the result with HeLa [1], with HeLa [6], with HeLa [12], in the data set with HeLa [14], with HeLa [15] and with HeLa [27] was Active. The inhibition result on Tubulin (Homo sapiens) and at Tubulin (Bos taurus) was “inactive” in each case. Also, the Activity entry with HeLa [2] was “Dose-dependent effect”; in the data set with HeLa [8], “Dose-dependent effect”; in the data set on HeLa [11], “Dose-dependent effect”; in the data set with HeLa [17], “tde”; in the data set on HeLa [20] it was “tde”; in the data set on HeLa [22], “tde”. Further, the Activity result in the data set with HeLa [28] is “Dose-dependent effect”. Also, the IC50 with HeLa [3] was determined as 430 nM; with PBMC [4] it was 500 nM; in data set [9] it was 57 nM; in [10] it was 1050 nM; in the data set on Jurkat, 40 nM; in [26], 410 nM. The concentration for half-maximal inhibition (IC50) amounted to 1600 nM in the data set with HT-29; 2600 nM in the data set with MCF7; 4000 nM with PBMC [29]; 610 nM in the data set on CCRF-CEM [30]; 510 nM in the data set on LoVo [31]. Moreover, the outcome in the data set on HeLa [5], in the data set with HeLa [7], in the data set with HeLa [16], with HeLa [18], with HeLa [21] and with HeLa [24] was inactive. The “Ratio IC50” value in the data set with CCRF-CEM [13] was determined as 0.7; with LoVo [25], 2. Further, the selectivity ratio in data set [19] and in data set [23] was 10 in each case.

For the compound `C=C(Br)C(=O)O`, in the data set on L1210, the concentration for half-maximal inhibition (IC50) is over 120000 nM.

The record behind these values is ChEMBL document CHEMBL3286242, “Design, synthesis and biological evaluation of arylcinnamide hybrid derivatives as novel anticancer agents” (Eur J Med Chem, 2014).
